According to ChEMBL document CHEMBL4011598, “Sulfonamides as Selective NaV1.7 Inhibitors: Optimizing Potency and Pharmacokinetics While Mitigating Metabolic Liabilities” (J Med Chem, 2017):
Active and inactive are the calls of the source. No cut-off for these calls is given here.

Experiments:
[1] = system: Plasma; assay: Total plasma concentration in C57Bl/6 mouse at 30 mg/kg, po; assay type: ADME, organism-based; details: in vivo
[2] = system: Mus musculus; assay: Antipruriceptive activity in C57Bl/6 mouse assessed as reduction in number of histamine-induced scratching bouts at 30 to 300 mg/kg, po administered 4 hrs prior to histamine challenge measured over 15 mins; assay type: functional, organism-based
[3] = molecular target: T1, Sodium channel protein type 9 subunit alpha (Homo sapiens, UniProt Q15858); assay: Inhibition of human Nav1.7 expressed in HEK293 cells assessed as reduction in peak inward current by ionworks quattro electrophysiology assay; assay type: cell-based
T1 sequence (Q15858 whole entry): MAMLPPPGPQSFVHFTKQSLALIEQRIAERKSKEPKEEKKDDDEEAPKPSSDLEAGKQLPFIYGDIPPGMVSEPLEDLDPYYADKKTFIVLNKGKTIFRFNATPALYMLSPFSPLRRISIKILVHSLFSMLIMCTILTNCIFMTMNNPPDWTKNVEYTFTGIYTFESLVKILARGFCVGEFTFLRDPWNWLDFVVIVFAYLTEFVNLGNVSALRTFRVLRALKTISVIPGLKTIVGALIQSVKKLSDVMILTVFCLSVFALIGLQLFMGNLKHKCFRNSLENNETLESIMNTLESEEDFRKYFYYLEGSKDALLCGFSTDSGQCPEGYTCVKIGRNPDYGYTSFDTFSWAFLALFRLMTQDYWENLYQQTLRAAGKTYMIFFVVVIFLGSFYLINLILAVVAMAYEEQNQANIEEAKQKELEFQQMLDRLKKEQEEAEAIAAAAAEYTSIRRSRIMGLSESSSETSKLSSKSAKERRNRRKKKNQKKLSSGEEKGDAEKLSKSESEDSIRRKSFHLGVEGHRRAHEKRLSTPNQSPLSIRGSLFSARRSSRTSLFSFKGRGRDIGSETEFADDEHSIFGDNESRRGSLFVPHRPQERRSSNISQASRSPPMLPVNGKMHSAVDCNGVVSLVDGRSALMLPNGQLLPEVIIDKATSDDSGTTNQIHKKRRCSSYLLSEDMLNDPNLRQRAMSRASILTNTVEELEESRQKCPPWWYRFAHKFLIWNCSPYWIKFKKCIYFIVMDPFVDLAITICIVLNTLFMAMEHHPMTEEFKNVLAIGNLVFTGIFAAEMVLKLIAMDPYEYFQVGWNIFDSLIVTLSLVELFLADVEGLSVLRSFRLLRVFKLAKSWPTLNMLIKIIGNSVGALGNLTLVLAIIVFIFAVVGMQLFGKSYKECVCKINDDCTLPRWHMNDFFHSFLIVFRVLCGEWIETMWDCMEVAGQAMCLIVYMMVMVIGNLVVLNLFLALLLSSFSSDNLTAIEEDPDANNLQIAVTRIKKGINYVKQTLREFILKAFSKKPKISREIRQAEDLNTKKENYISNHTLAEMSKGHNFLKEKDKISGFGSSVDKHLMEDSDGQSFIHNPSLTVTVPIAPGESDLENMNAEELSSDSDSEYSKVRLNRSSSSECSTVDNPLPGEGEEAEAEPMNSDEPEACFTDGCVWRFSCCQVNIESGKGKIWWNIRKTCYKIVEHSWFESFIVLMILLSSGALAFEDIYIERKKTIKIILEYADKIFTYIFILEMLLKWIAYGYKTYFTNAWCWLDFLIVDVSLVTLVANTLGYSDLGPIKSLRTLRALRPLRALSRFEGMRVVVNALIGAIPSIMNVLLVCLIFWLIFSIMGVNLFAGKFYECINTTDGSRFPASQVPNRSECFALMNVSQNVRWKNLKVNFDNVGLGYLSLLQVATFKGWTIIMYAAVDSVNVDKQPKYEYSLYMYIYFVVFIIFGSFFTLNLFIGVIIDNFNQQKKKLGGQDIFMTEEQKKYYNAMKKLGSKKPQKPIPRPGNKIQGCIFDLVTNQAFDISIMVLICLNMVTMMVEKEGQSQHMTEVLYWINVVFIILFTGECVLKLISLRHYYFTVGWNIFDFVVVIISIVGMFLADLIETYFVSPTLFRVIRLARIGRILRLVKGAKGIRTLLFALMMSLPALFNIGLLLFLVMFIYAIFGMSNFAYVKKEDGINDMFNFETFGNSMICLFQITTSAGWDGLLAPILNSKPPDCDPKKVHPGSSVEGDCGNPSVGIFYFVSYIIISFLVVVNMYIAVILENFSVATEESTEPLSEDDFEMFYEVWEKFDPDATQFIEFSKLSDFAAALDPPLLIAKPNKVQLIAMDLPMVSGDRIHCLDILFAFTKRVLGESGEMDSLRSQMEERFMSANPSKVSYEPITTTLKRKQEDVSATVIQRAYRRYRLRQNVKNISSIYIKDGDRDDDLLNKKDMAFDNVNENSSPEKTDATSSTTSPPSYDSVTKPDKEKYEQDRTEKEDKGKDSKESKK

[4] = molecular target: Sodium channel protein type 5 subunit alpha (Homo sapiens, UniProt Q14524); assay: Inhibition of human Nav1.5 expressed in HEK293 cells assessed as reduction in peak inward current by ionworks quattro electrophysiology assay; assay type: cell-based
Sequence of Sodium channel protein type 5 subunit alpha (Q14524 whole entry): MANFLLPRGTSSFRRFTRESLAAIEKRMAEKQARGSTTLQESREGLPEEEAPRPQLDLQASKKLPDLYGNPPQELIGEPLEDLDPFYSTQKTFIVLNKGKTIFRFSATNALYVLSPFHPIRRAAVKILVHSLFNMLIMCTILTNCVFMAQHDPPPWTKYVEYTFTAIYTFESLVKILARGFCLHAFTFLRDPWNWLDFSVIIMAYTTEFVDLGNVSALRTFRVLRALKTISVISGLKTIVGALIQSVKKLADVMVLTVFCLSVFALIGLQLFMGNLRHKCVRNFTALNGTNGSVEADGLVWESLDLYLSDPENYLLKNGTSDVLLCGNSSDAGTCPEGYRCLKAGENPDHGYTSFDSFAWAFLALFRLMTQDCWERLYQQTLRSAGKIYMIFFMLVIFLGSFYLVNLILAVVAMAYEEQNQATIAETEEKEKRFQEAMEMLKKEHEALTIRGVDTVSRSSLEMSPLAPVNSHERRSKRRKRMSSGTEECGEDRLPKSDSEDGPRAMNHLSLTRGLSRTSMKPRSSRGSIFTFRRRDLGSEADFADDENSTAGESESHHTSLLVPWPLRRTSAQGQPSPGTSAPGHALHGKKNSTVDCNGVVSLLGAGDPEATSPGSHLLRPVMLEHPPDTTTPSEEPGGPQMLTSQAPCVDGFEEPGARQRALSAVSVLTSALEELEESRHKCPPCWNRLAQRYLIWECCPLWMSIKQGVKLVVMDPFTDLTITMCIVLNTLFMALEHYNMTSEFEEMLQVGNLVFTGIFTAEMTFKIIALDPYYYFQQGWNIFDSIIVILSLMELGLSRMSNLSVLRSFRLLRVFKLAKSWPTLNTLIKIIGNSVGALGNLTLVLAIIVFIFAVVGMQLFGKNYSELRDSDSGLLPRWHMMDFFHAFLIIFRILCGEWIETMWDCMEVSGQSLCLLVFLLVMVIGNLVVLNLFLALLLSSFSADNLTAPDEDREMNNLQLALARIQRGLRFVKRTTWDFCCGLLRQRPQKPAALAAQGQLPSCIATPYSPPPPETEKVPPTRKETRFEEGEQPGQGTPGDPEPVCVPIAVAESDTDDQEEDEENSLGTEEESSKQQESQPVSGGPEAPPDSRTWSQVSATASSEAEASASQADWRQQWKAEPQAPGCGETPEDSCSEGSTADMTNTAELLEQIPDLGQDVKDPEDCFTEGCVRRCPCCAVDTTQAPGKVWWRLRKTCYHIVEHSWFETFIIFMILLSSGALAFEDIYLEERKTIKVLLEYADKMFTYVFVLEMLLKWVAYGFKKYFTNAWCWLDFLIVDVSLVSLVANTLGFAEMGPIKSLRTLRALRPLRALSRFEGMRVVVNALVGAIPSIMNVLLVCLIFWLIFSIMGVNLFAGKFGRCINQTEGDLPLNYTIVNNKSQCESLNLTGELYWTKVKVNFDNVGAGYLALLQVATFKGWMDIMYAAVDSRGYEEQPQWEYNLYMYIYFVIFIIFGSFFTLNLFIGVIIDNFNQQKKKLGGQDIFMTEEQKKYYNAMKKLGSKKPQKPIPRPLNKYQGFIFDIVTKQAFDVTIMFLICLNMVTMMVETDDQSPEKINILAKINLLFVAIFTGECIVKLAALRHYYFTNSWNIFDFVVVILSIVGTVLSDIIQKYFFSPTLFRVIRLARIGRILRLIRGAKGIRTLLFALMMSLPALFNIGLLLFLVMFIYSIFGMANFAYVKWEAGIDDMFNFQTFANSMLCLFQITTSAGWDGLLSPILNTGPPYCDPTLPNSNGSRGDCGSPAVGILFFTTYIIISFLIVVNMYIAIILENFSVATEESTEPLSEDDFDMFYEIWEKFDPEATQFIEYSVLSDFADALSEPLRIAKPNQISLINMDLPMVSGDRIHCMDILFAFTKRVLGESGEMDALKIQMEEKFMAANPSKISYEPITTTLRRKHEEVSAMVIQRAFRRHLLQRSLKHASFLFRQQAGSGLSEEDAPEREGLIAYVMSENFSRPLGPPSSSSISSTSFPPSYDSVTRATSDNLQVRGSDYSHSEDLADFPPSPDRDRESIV

[5] = molecular target: Sodium channel protein type 1 subunit alpha (Homo sapiens, UniProt P35498); assay: Inhibition of human Nav1.1 expressed in HEK293 cells assessed as reduction in peak inward current by ionworks quattro electrophysiology assay; assay type: cell-based
[6] = system: Canis familiaris; assay: Unbound clearance in dog at 0.25 mg/kg, iv; assay type: ADME, organism-based, Canis lupus familiaris; details: in vivo
In short: (§1)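 Male dogs received a single 0.25 mg/kg iv dose in DMSO. Unbound clearance (CLu) is total clearance divided by fu, the unbound fraction in plasma.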

[7] = Intrinsic clearance in human liver microsomes at 1 uM after 1 to 40 mins in presence of NADPH by LC-MS/MS analysis; assay type: ADME, microsome; details: read-out: CLH
[8] = molecular target: T2, PXR (NR1I2) (Homo sapiens, UniProt O75469); assay: Activation of human PXR at 10 uM in presence of rifampicin; assay type: ADME; details: read-out: Activity
T2 sequence (O75469 whole entry): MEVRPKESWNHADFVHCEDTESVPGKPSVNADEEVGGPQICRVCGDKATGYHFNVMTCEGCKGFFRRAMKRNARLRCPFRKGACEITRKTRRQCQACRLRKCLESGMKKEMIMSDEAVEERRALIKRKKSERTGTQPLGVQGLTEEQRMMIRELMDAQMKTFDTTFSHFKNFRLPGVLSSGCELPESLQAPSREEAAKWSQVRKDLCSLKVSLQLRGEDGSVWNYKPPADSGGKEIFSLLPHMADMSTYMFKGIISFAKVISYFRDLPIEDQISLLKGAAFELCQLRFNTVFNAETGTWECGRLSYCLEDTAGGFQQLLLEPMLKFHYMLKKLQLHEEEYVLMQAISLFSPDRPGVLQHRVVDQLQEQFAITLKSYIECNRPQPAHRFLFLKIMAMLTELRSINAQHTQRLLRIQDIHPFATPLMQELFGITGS

[9] = Total clearance in rat at 0.5 mg/kg, iv; assay type: ADME, organism-based; details: in vivo
In short: (§2)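 Male rats given a single 0.5 mg/kg iv dose in DMSO. Unbound clearance (CLu) is total clearance divided by fu, the unbound fraction in plasma.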

[10] = Total clearance in dog at 0.25 mg/kg, iv; assay type: ADME, organism-based, Canis lupus familiaris; details: in vivo; in short: as §1
[11] = Volume of distribution at steady state in rat at 0.5 mg/kg, iv; assay type: ADME, organism-based; details: in vivo, read-out: Vdss; in short: as §2
[12] = Half life in rat at 0.5 mg/kg, iv; assay type: ADME, organism-based; details: in vivo; in short: as §2
[13] = Half life in dog at 0.25 mg/kg, iv; assay type: ADME, organism-based, Canis lupus familiaris; details: in vivo; in short: as §1
[14] = AUC in rat at 10 mg/kg, po; assay type: ADME, organism-based; details: in vivo
[15] = AUC in dog at 2 mg/kg, po; assay type: ADME, organism-based, Canis lupus familiaris; details: in vivo
[16] = Oral bioavailability in rat at 10 mg/kg; assay type: ADME, organism-based; details: in vivo
[17] = Oral bioavailability in dog at 2 mg/kg; assay type: ADME, organism-based, Canis lupus familiaris; details: in vivo
[18] = Unbound fraction in rat plasma at 5 uM by LC-MS/MS method; assay type: ADME, cell-free
[19] = Unbound fraction in dog plasma at 5 uM by LC-MS/MS method; assay type: ADME, cell-free, Canis lupus familiaris
[20] = system: Mus musculus; assay: Toxicity in naive C57Bl/6 mouse assessed as effect on basic locomotor movement at 30 to 300 mg/kg, po measured after 4 hrs for 60 mins by open field test; assay type: organism-based; details: in vivo
[21] = Tmax in dog at 2 mg/kg, po; assay type: ADME, organism-based, Canis lupus familiaris; details: in vivo
[22] = molecular target: Cytochrome P450 2D6 (Homo sapiens, UniProt P10635); assay: Inhibition of CYP2D6 (unknown origin); assay type: ADME
Sequence of Cytochrome P450 2D6 (P10635 whole entry): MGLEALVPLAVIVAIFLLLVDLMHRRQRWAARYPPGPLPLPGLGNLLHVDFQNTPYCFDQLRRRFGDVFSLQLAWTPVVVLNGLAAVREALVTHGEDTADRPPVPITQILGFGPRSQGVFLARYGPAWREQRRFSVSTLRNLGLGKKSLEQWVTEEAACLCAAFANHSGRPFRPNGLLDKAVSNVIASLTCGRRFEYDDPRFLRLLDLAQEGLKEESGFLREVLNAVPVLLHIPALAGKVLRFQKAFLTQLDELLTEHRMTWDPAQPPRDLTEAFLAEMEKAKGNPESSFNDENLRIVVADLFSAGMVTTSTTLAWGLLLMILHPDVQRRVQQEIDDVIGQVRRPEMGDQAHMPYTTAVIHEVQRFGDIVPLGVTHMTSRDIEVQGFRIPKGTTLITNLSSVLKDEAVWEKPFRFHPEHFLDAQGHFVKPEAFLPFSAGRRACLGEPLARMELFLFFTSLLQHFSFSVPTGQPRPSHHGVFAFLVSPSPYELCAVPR

[23] = molecular target: T3, Cytochrome P450 1A2 (Homo sapiens, UniProt P05177); assay: Inhibition of CYP1A2 (unknown origin); assay type: ADME
T3 sequence (P05177 whole entry): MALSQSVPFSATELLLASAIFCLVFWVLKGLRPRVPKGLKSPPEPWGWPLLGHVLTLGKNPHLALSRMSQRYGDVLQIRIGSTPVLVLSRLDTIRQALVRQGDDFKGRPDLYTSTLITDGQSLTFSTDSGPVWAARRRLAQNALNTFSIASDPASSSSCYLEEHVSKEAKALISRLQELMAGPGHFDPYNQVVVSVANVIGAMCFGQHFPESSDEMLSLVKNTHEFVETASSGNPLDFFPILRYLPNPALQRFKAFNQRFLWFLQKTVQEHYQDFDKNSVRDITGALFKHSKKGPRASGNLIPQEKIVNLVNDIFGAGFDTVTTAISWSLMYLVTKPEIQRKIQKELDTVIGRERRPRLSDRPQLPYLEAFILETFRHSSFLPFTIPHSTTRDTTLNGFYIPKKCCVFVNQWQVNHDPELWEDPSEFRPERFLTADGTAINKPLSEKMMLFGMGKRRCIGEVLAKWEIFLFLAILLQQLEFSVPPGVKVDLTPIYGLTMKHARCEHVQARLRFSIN

[24] = system: Plasma; assay: Total plasma concentration in C57Bl/6 mouse at 100 mg/kg, po; assay type: ADME, organism-based; details: in vivo
[25] = system: Plasma; assay: Total plasma concentration in C57Bl/6 mouse at 300 mg/kg, po; assay type: ADME, organism-based; details: in vivo
[26] = system: Plasma; assay: Unbound plasma concentration in C57Bl/6 mouse at 30 mg/kg, po; assay type: ADME, organism-based; details: in vivo
[27] = system: Plasma; assay: Unbound plasma concentration in C57Bl/6 mouse at 100 mg/kg, po; assay type: ADME, organism-based; details: in vivo
[28] = system: Plasma; assay: Unbound plasma concentration in C57Bl/6 mouse at 300 mg/kg, po; assay type: ADME, organism-based; details: in vivo
[29] = molecular target: T1, Sodium channel protein type 9 subunit alpha; assay: Inhibition of human Nav1.7 expressed in HEK293 cells incubated for 3 to 5 mins at -125 mV holding potential by electrophysiology assay; assay type: cell-based
[30] = molecular target: Sodium channel protein type 9 subunit alpha (Mus musculus, UniProt Q62205); assay: Inhibition of mouse Nav1.7 expressed in HEK293 cells incubated for 3 to 5 mins at -125 mV holding potential by electrophysiology assay; assay type: cell-based
[31] = molecular target: Sodium channel protein type 9 subunit alpha (Rattus norvegicus, UniProt O08562); assay: Inhibition of rat Nav1.7 expressed in HEK293T cells incubated for 3 to 5 mins at -125 mV holding potential by electrophysiology assay; assay type: cell-based
[32] = molecular target: T1, Sodium channel protein type 9 subunit alpha; assay: Inhibition of human Nav1.7 at resting/closed state expressed in HEK293 cells at -140 mV holding potential by manual whole cell patch clamp electrophysiology assay; assay type: cell-based
[33] = Ratio of unbound plasma concentration in C57Bl/6 mouse at 300 mg/kg, po to IC50 for human Nav1.7 at -125 mV holding potential

concentration [1]: 21.2 µM
IC50 [3]: 0.017 µM
IC50 [5]: 17 µM
CL free [6]: 60 mL/min/kg
microsomal CLint at 1 µM [7]: < 14 µL/min/mg
activity at 10 µM [8]: 1%
clearance [9]: 3.83 mL/min/kg
clearance [10]: 0.383 mL/min/kg
Vd [11]: 2.1 L/kg
half-life [12]: 6.2 h
half-life [13]: 20 h
AUC [14]: 44.2 µM·h
AUC [15]: 101 µM·h
bioavailability [16]: 54%
bioavailability [17]: 63%
fraction unbound at 5 µM [18]: 0.0087
fraction unbound at 5 µM [19]: 0.0066
Tmax [21]: 2 h
IC50 [22]: > 15 µM
IC50 [23]: > 15 µM
concentration [24]: 106 µM
concentration [25]: 137 µM
Cp(f) [26]: 0.246 µM
Cp(f) [27]: 1.23 µM
Cp(f) [28]: 1.59 µM
IC50 [29]: 0.036 µM
IC50 [30]: 0.036 µM
IC50 [31]: 4 µM
IC50 [32]: 4 µM
Compound: COc1cc(-c2cccc(C(F)(F)F)c2)c(F)cc1-c1nccc2cc(S(=O)(=O)Nc3ccon3)ccc12
Activity [2]: Active
IC50 [4]: 12 µM
Activity [20]: Non-Toxic
Ratio [33]: 45
